For experiment [1], the system named is carboxylesterase (CES) enzymes. As to the kind of experiment: gel-based ABPP of liver, lung and spleen from inhibitor-treated mice. Type of experiment: in vivo, mouse.
The target of the next experiment is T1, MAGL (Mus musculus, UniProt O35678).
T1 sequence (O35678 1-303): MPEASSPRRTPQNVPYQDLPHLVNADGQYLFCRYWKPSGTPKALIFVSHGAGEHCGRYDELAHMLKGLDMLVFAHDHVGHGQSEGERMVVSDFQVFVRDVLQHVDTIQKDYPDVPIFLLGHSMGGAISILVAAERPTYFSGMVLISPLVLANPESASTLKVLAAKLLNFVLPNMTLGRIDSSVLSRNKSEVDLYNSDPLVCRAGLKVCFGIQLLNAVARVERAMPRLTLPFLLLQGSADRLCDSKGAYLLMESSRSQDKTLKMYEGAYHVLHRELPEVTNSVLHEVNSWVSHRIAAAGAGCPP
As to the kind of experiment: 2-AG substrate assay in mouse brain proteomes. Type of experiment: biochemical.

Experiment [2] has as its target T2, FAAH (Mus musculus, UniProt O08914).
T2 sequence (O08914 1-579): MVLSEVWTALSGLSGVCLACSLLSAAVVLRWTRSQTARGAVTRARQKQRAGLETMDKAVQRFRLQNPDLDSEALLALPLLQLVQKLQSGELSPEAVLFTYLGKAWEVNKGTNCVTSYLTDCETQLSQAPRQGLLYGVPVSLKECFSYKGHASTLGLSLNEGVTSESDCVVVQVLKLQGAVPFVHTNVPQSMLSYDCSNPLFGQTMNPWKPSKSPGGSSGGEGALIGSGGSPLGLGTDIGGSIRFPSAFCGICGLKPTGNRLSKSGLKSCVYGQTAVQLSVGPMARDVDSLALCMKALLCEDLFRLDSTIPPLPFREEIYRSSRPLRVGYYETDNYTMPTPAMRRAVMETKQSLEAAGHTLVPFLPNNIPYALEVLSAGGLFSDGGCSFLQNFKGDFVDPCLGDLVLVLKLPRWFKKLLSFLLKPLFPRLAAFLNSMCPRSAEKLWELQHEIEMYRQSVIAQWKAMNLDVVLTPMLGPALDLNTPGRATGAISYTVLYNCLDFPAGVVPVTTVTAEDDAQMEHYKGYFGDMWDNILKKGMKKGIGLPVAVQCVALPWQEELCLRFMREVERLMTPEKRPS
As to the kind of experiment: AEA hydrolytic activity of brain tissue from treated mice. It counts as in vivo. The following applies: KML29-treated mice, 1–40 mg kg^−1 p.o. A digest of the protocol:
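C57Bl/6 mice were dosed orally with the test compound (1–40 mg kg−1) or vehicle. The compound was dissolved in PEG by prolonged sonication and mild heating. Mice were killed after 4 h. Brain was analysed for 2-AG, AA, AEA, PEA and OEA, and brain proteomes for residual AEA and 2-AG hydrolysis (substrate assay). n = 3 mice/group, means ± SEM, compared with vehicle-treated mice.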

Experiment [3] deals with brain 2-AG, AA, AEA, PEA, OEA. In words: brain lipid profile of KML29-treated rats. It counts as in vivo, rat. The note with it: 1–40 mg kg^−1 i.p., 4 h. A digest of the protocol: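 Wistar rats were given the test compound i.p. (1–40 mg kg−1, saline:emulphor:ethanol 18:1:1 vehicle) or vehicle and killed at 4 h. Brain 2-AG, AA, AEA, PEA and OEA levels were measured. Means ± SEM, n = 3 rats/group, with statistics against vehicle-treated rats.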

Experiment [4] deals with T2, FAAH. In words: AEA substrate assay in mouse brain proteomes. Type of experiment: biochemical. A digest of the protocol:
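Mouse brain proteome was treated with test compound. FAAH activity was read as hydrolysis of AEA substrate. Data are means ± SEM of three independent experiments.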

For experiment [5], the target named is T3, FAAH (Rattus norvegicus, UniProt P97612).
T3 sequence (P97612 1-579): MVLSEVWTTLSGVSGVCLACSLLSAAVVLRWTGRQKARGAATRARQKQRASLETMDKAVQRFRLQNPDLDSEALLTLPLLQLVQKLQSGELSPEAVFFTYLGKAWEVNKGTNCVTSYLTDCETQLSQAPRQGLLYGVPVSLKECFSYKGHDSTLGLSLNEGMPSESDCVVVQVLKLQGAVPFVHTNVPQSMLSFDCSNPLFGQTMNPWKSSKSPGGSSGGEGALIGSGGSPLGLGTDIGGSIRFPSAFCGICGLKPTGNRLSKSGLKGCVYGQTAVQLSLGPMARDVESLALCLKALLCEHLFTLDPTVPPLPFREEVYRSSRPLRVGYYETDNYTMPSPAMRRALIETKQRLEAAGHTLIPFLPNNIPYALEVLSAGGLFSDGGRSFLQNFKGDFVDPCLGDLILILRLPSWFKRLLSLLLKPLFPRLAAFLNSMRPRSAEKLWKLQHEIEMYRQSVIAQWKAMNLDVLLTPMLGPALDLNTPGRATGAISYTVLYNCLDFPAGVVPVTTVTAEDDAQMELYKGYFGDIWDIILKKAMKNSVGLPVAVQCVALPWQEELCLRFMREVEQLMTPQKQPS
As to the kind of experiment: competitive ABPP of brain from KML29-treated rats. The following applies: Wistar rats, 1–40 mg kg^−1 i.p., 4 h. It counts as in vivo. The method, boiled down:
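Wistar rats were injected i.p. with the test compound (1–40 mg kg−1) or vehicle. Vehicle was saline:emulphor:ethanol 18:1:1, with prolonged sonication and mild heating to dissolve. Rats were killed at 4 h. Brain, liver, lung and spleen proteomes were labelled with FP-Rh, separated by SDS-PAGE and scanned for in-gel fluorescence. Inhibition was scored as reduced probe labelling. n = 3 rats/group.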

In the next experiment the target is T4, ABHD6 (Mus musculus, UniProt Q8R2Y0).
T4 sequence (Q8R2Y0 1-336): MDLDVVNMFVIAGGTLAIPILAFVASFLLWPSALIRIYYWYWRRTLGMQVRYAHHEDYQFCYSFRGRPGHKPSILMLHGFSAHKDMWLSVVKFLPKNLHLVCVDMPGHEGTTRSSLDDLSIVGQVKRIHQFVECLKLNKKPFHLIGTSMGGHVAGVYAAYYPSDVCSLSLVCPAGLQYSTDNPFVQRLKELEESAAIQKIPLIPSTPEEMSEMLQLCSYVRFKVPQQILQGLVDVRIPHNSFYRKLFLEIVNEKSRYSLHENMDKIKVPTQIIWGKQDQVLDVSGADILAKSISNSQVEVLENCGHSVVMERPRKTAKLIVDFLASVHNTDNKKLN
As to the kind of experiment: competitive ABPP, mouse brain membrane proteome. It counts as biochemical. The note with it: mouse brain serine hydrolase activities, full ABPP gel. The method, boiled down: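 Brain (mouse or rat) or mouse lung proteomes were preincubated with the test compound, then treated with the serine hydrolase probe FP-Rh. Samples were separated by SDS-PAGE and read by in-gel fluorescence scanning. Inhibition was taken as reduced FP-Rh labelling of MAGL, ABHD6, FAAH or CES bands, and IC50 values were calculated from quantified gel bands. Three independent experiments.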

This is an account of results in paper PMC3361572 (Chemistry & biology, 2012).

As to `O=C(OC(C(F)(F)F)C(F)(F)F)N1CCC(C(O)(c2ccc3c(c2)OCO3)c2ccc3c(c2)OCO3)CC1` [KML29], in experiment [1] (40 mg kg^−1 p.o., six days), the “CES inhibition in peripheral tissues, chronic dosing” value is “minimal cross-reactivity with CES enzymes”. In experiment [1] (p.o., 4 h, peripheral tissues), the “doses at which CES cross-reactivity (single ~70 kDa enzyme) was detected” value fell in the range of 20 to 40 mg/kg. Moreover, the “inhibition of 2-AG hydrolysis” value at MAGL is listed as “potent inhibitor of 2-AG hydrolysis”. In addition, at FAAH [2], the “residual FAAH activity in brain proteomes (substrate assay)” value is reported as “lack of any effect on FAAH”. Also, in experiment [3], the “brain AA levels” value was “decrease proportionally with the elevations in 2-AG”; the “brain AEA, PEA, or OEA” value is recorded as “without alteration”; the “elevations in brain 2-AG” value is on record as “approximately 10 fold”. Moreover, the “effect on AEA hydrolysis” value at FAAH [4] was “did not affect AEA hydrolysis at any concentration tested”. In addition, the “cross-reactivity with brain FAAH” value on FAAH [5] is “without any detectable cross-reactivity”. The “concentrations with inhibition of ABHD6” value at ABHD6 was more than 1 µM.
